ChEMBL document CHEMBL1123779, “Modifications of primaquine as antimalarials. 4. 5-Alkoxy derivatives of primaquine” (J Med Chem, 1987)

Legend:
[1] = tested on: Mus musculus; assay: (§1) Suppressive blood schizonticidal antimalarial activity evaluated in the trophozoite-induced Plasmodium berghei infection in mice (Mus musculus) at a dose 160 mg/kg; assay type: ADME, organism-based; design: dose 160 mg/kg; details: in vivo
Procedure, shortened: (§2)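 Run at the Rane Laboratory in mice infected with blood-induced P. berghei, five animals per group. Activity is the increase in mean survival time over untreated infected controls. A compound counts as active when treated-group MST is more than twice the control MST. Cures are mice surviving at 60 days postinfection.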

[2] = tested on: Plasmodium berghei; assay: (§3) Suppressive blood schizonticidal antimalarial activity evaluated in the trophozoite-induced Plasmodium berghei infection in mice (Mus musculus) at a dose 640 mg/kg given as number of toxic deaths; assay type: toxicity, organism-based; design: dose 640 mg/kg; details: in vivo
Procedure, shortened: (§4)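 Rane Laboratory mouse test with blood-induced P. berghei infection, five mice per group. Toxic deaths are deaths occurring before the 6th day postinfection.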

[3] = tested on: Plasmodium cynomolgi; assay: Cures in Plasmodium cynomolgi infected Rhesus monkeys (Macaca mulatta) on 0.1 mg/kg/day after 7 days (x7); cured 0 of 2; assay type: functional
[4] = tested on: Plasmodium cynomolgi; assay: Cures in Plasmodium cynomolgi infected Rhesus monkeys (Macaca mulatta) on 1 mg/kg/day after 7 days; cured 3 of 3; assay type: functional
[5] = tested on: Mus musculus; assay: Suppressive blood schizonticidal antimalarial activity evaluated in the trophozoite-induced Plasmodium berghei infection in mice (Mus musculus) at a dose 320 mg/kg given as no. of toxic deaths; assay type: functional; procedure, shortened: as §4
[6] = tested on: Mus musculus; assay: Suppressive blood schizonticidal antimalarial activity evaluated in the trophozoite-induced Plasmodium berghei infection in mice (Mus musculus) at a dose 40 mg/kg; assay type: functional; design: unit not given beside the values; procedure, shortened: as §2
[7] = tested on: Plasmodium berghei; assay: Blood schizonticidal antimalarial activity in the trophozoite-induced Plasmodium berghei infection in mice (Mus musculus) at 20 mg/kg; assay type: functional; design: unit not given beside the values; procedure, shortened: as §2
[8] = tested on: Plasmodium cynomolgi; assay: Cures in Plasmodium cynomolgi infected Rhesus monkeys (Macaca mulatta) on 0.316 mg/kg/day after 7 days; cures 2 of 2; assay type: functional
[9] = tested on: Plasmodium cynomolgi; assay: Cures in Plasmodium cynomolgi infected Rhesus monkeys (Macaca mulatta) on 10.0 mg/kg/day after 7 days; cured 1 of 1; assay type: functional
[10] = tested on: Mus musculus; assay: Suppressive blood schizonticidal antimalarial activity evaluated in the trophozoite-induced Plasmodium berghei infection in mice (Mus musculus) at a dose 10 mg/kg; assay type: functional; procedure, shortened: as §2
[11] = tested on: Mus musculus; assay: (§5) Suppressive blood schizonticidal antimalarial activity evaluated in the trophozoite-induced Plasmodium berghei infection in mice (Mus musculus) at a dose 80 mg/kg; assay type: ADME, organism-based; design: dose 80 mg/kg; details: in vivo; procedure, shortened: as §2
[12] = tested on: Mus musculus; assay: Suppressive blood schizonticidal antimalarial activity evaluated in the trophozoite-induced Plasmodium berghei infection in mice (Mus musculus) at a dose 160 mg/kg given as no. of toxic deaths; assay type: functional; procedure, shortened: as §4
[13] = tested on: Mus musculus; assay: as §3; assay type: ADME, organism-based; design: dose 640 mg/kg; details: in vivo; procedure, shortened: as §4
[14] = tested on: Mus musculus; assay: as §5; assay type: functional; design: unit not given beside the values; procedure, shortened: as §2
[15] = tested on: Plasmodium cynomolgi; assay: Cures in Plasmodium cynomolgi infected Rhesus monkeys (Macaca mulatta) on 1 mg/kg/day after 7 days; cured 1 of 1; assay type: functional
[16] = tested on: Plasmodium cynomolgi; assay: Cures in Plasmodium cynomolgi infected Rhesus monkeys (Macaca mulatta) on 0.316 mg/kg/day after 7 days; cured 1 of 2; assay type: functional
[17] = tested on: Plasmodium cynomolgi; assay: Cures in Plasmodium cynomolgi infected Rhesus monkeys (Macaca mulatta) on 1 mg/kg/day after 7 days; cured 0 of 2; assay type: functional
[18] = tested on: Plasmodium cynomolgi; assay: Cures in Plasmodium cynomolgi infected Rhesus monkeys (Macaca mulatta) on 10.0 mg/kg/day after 7 days; cured 2 of 2; assay type: functional
[19] = tested on: Mus musculus; assay: as §1; assay type: functional; procedure, shortened: as §2
[20] = tested on: Mus musculus; assay: Suppressive blood schizonticidal antimalarial activity evaluated in the trophozoite-induced Plasmodium berghei infection in mice (Mus musculus) at a dose 640 mg/kg given as no. of cures; assay type: functional
Procedure, shortened: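 Run at the Rane Laboratory with blood-induced P. berghei infections in mice, five animals per group. A cure is a mouse surviving to 60 days postinfection. Deaths before day 6 are recorded separately as toxic deaths. Activity is scored from the increase in mean survival time over untreated controls, and counts as active when treated MST is more than twice control MST.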

[21] = tested on: Mus musculus; assay: Suppressive blood schizonticidal antimalarial activity evaluated in the trophozoite-induced Plasmodium berghei infection in mice (Mus musculus) at a dose 320 mg/kg; assay type: functional; procedure, shortened: as §2
[22] = tested on: Plasmodium cynomolgi; assay: Cures in Plasmodium cynomolgi infected Rhesus monkeys (Macaca mulatta) on 0.316 mg/kg/day after 7 days; cured 0 of 2; assay type: functional

With `CCCOc1c(OC)cc(NC(C)CCCN)c2ncccc12` (stereo not given) as the molecule, how does the Toxic deaths [1] read?
Its Toxic deaths is 5.

What about the Toxic deaths [2] of the same molecule?
Its Toxic deaths is 5.

What about the Cures/no. of animals [3] of the same molecule?
The Cures/no. of animals was 0.

And the Cures/no. of animals [4]?
Its Cures/no. of animals is 3.

And the Toxic deaths [5]?
The Toxic deaths was 5.

What about the “Delta MST” value [6] of the same molecule?
The value was 8.3.

And the “Delta MST” value [7]?
Its value is 4.5.

And the Cures/no. of animals [8]?
The Cures/no. of animals was 2.

And the Cures/no. of animals [9]?
Its Cures/no. of animals is 1.

And the “Delta MST” value [10]?
Its value is 3.7.

And the Toxic deaths [11]?
The Toxic deaths was 1.

`CCCCCOc1c(OC)cc(NC(C)CCCN)c2ncccc12` (stereo not given) was tested. Which Toxic deaths [12] did it give?
Its Toxic deaths is 4.

And the Cures/no. of animals [3]?
The Cures/no. of animals was 0.

What about the Toxic deaths [13] of the same molecule?
Its Toxic deaths is 2.

What about the Toxic deaths [5] of the same molecule?
Its Toxic deaths is 5.

What about the “Delta MST” value [6] of the same molecule?
The value was 6.1.

What about the “Delta MST” value [7] of the same molecule?
The value was 4.7.

And the “Delta MST” value [14]?
The value was 4.7.

What about the Cures/no. of animals [15] of the same molecule?
Its Cures/no. of animals is 1.

What about the “Delta MST” value [10] of the same molecule?
The value was 4.3.

And the Cures/no. of animals [16]?
The Cures/no. of animals was 1.

For `COc1cc(NC(C)CCCN)c2nccc(C)c2c1` (stereo not given), which Cures/no. of animals [17] is on record?
The Cures/no. of animals was 2.

And the Cures/no. of animals [18]?
The Cures/no. of animals was 2.

What about the “Delta MST” value [6] of the same molecule?
Its value is 4.9.

What about the “Delta MST” value [7] of the same molecule?
The value was 3.1.

And the “Delta MST” value [19]?
Its value is 9.

And the “Delta MST” value [14]?
The value was 5.5.

What about the Cures [20] of the same molecule?
The Cures was 3.

What about the “Delta MST” value [21] of the same molecule?
Its value is 10.

What about the Cures/no. of animals [22] of the same molecule?
Its Cures/no. of animals is 0.
